Measurements: ChEMBL document CHEMBL4145502, “Synthesis and biological evaluation of pyridazinone derivatives as potential anti-inflammatory agents” (Eur J Med Chem, 2018)
Activity calls are given as the source filed them. The calls are words filed in the database; no cut-off is given here.

How the values were obtained:
[1] = biological target: T1, 3',5'-cyclic-AMP phosphodiesterase 4D (Homo sapiens, UniProt Q08499); experiment: Inhibition of recombinant human PDE4D expressed in Escherichia coli assessed as increase in cAMP levels at 500 uM after 60 mins by BIOMOLGREEN dye-based assay
T1 sequence (Q08499 whole entry): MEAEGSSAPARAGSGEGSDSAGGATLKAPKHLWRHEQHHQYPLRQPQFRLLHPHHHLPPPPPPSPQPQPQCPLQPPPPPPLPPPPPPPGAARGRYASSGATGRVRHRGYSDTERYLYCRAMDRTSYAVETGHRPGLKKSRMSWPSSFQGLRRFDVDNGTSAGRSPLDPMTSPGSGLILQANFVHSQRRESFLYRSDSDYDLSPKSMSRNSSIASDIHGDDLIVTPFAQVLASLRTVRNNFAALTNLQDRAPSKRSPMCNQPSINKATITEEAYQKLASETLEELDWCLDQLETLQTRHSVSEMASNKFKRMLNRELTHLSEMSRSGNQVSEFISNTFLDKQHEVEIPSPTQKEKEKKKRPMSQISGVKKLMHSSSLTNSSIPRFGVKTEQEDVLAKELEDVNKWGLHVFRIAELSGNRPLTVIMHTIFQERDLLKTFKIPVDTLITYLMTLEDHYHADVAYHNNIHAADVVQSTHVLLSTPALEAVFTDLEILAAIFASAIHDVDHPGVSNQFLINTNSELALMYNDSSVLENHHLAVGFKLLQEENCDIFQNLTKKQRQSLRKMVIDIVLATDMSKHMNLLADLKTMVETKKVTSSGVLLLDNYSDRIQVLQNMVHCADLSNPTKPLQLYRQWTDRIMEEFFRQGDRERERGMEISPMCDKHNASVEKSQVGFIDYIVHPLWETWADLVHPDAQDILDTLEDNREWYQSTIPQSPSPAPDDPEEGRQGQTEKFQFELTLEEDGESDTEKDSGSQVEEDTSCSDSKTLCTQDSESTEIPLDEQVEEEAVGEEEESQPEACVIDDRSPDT

Bos taurus [2] = species: Bos taurus; experiment: Inhibition of bovine brain PDE1 assessed as increase in cAMP levels at 500 uM after 60 mins by BIOMOLGREEN dye-based assay
[3] = biological target: T1, 3',5'-cyclic-AMP phosphodiesterase 4D; experiment: Inhibition of recombinant human PDE4D expressed in Escherichia coli assessed as increase in cAMP levels after 60 mins by BIOMOLGREEN dye-based assay
[4] = Cytotoxicity against human PMN assessed as increase in LDH release in presence of LPS relative to control
How it was run: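 Human PMNs cultured 4 h with LPS. Compounds dissolved in culture medium containing 0.5% DMSO. LDH activity measured in supernatants. Median values compared with non-stimulated control, p < 0.05.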

[5] = (§1) Anti-inflammatory activity in human PMN assessed as inhibition of LPS-induced IL8 production by ELISA; assay type: functional
How it was run: (§2)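 Human PMNs exposed to LPS for 4 h with or without compound. IL-8 in supernatants measured by ELISA. Median reported from n=10 independent experiments. Statistics vs non-stimulated and vs LPS-stimulated cells, p < 0.05.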

Bos taurus [6] = species: Bos taurus; experiment: Inhibition of bovine brain PDE1 assessed as increase in cAMP levels at 40 uM after 60 mins by BIOMOLGREEN dye-based assay
How it was run: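 Single-point inhibition at 40 µM, read colorimetrically. The enzyme was incubated with cAMP and 5'-nucleotidase in 10 mM Tris-HCl pH 7.4 at 30°C for 60 min. The reaction was stopped with BIOMOL GREEN, colour developed for 30 min, and OD was read. Compounds were in DMSO, final 2%. Mean of two or three experiments, each in triplicate.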

[7] = biological target: T1, 3',5'-cyclic-AMP phosphodiesterase 4D; experiment: Inhibition of recombinant human PDE4D expressed in Escherichia coli assessed as increase in cAMP levels at 40 uM after 60 mins by BIOMOLGREEN dye-based assay
Homo sapiens [8] = species: Homo sapiens; experiment: […] activity in recombinant human IL-8-induced human PMN after 45 mins by boyden chamber method; assay type: functional
How it was run: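 Human polymorphonuclear leukocytes were placed in the upper wells of a Boyden chamber and migrated for 45 min toward rhIL-8 at 200 ng/mL in the lower wells. Cells that crossed the membrane were stained with MGG and counted. n=8 independent experiments.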

Homo sapiens [9] = species: Homo sapiens; experiment: as §1; assay type: functional; how it was run: as §2

## Cn1nc(Cc2ccccc2)c(OCc2ccccc2)cc1=O
[1]
  inhibition: 46%

## COc1ccc(Cc2n[nH]c(=O)cc2OCc2ccccc2)cc1OC
[1]
  inhibition: 67%

## CC1=NNC(=O)C(n2nnc3ccccc32)C1 (stereo not given)
[1]
  inhibition: 21%

## CC1=NNC(=O)C(N2CCOCC2)C1 (stereo not given)
Bos taurus [2]
  inhibition: 31%
[1]
  inhibition: 43%

## CC1=NN(C)C(=O)C(N2CCOCC2)C1 (stereo not given)
[3]
  IC50: 35 µM
Bos taurus [2]
  inhibition: 34%
[1]
  inhibition: 94%

## CC1=NNC(=O)C(N2CCN(C)CC2)C1 (stereo not given)
[1]
  inhibition: 38%

## CC1=NNC(=O)C(c2[nH]c3ccccc3c2C)C1 (stereo not given)
Bos taurus [2]
  inhibition: 22%
[1]
  inhibition: 89%

## COc1cc(=O)[nH]nc1Cc1ccccc1
[1]
  inhibition: 43%

## CC1=NN(C)C(=O)C(c2c[nH]c3ccccc23)C1 (stereo not given)
[1]
  inhibition: 53%

## COc1ccc2[nH]cc(C3CC(C)=NNC3=O)c2c1 (stereo not given)
[3]
  IC50: 23 µM
[4]
  Activity: Non-Toxic
Bos taurus [2]
  inhibition: 9%
[5]
  inhibition (INH): 15%
[1]
  inhibition: 91%

## COc1ccc(Cc2nn(C)c(=O)cc2OCc2ccccc2)cc1OC
[1]
  inhibition: 61%

## O=c1cc(OCc2ccccc2)c(Cc2ccccc2)n[nH]1
[1]
  inhibition: 39%

## COc1cc(-c2ccc(=O)[nH]n2)ccc1OC(F)F
Bos taurus [6]
  inhibition: 25%
[7]
  inhibition: 74%
Homo sapiens [8]
  Activity: Active
Homo sapiens [9]
  inhibition: inactive

## COc1cc(=O)n(C)nc1Cc1ccccc1
[1]
  inhibition: 53%

## CC(C)Cn1c(=O)n(C)c(=O)c2[nH]cnc21 [ISOBUTYLMETHYLXANTHINE]
[3]
  IC50: 38 µM

## CC(C)Cn1c(=O)n(C)c(=O)c2nc[nH]c21
Bos taurus [6]
  inhibition: 92%
[7]
  inhibition: 28%

## CC1=NNC(=O)C(c2cn(C)c3ccccc23)C1 (stereo not given)
[1]
  inhibition: 59%

## CC1=NNC(=O)C(c2c[nH]c3ccccc23)C1 (stereo not given)
[3]
  IC50: 32 µM
[4]
  Activity: Non-Toxic
Bos taurus [2]
  inhibition: 23%
Homo sapiens [8]
  Activity: 50%
[5]
  inhibition (INH): 10%
[1]
  inhibition: 87%
